Results on one compound are retold here after ChEMBL document CHEMBL4000215, “A structure-guided optimization of pyrido[2,3-d]pyrimidin-7-ones as selective inhibitors of EGFRL858R/T790M mutant with improved pharmacokinetic properties” (Eur J Med Chem, 2017).

SMILES strings stand for the structures. pIC50: −log10 of the molar value.

The target of data set [1] is T1, Epidermal growth factor receptor (Homo sapiens, UniProt P00533). Description: Inhibition of N-terminal 6His/TEV protease cleavage site-tagged wild type human EGFR using poly (Glu,Tyr) 4:1 as substrate after 1 hr by ELISA. Background: ELISA stands for enzyme-linked immunosorbent assay.
T1 sequence (P00533 whole entry, the tested form may be a part): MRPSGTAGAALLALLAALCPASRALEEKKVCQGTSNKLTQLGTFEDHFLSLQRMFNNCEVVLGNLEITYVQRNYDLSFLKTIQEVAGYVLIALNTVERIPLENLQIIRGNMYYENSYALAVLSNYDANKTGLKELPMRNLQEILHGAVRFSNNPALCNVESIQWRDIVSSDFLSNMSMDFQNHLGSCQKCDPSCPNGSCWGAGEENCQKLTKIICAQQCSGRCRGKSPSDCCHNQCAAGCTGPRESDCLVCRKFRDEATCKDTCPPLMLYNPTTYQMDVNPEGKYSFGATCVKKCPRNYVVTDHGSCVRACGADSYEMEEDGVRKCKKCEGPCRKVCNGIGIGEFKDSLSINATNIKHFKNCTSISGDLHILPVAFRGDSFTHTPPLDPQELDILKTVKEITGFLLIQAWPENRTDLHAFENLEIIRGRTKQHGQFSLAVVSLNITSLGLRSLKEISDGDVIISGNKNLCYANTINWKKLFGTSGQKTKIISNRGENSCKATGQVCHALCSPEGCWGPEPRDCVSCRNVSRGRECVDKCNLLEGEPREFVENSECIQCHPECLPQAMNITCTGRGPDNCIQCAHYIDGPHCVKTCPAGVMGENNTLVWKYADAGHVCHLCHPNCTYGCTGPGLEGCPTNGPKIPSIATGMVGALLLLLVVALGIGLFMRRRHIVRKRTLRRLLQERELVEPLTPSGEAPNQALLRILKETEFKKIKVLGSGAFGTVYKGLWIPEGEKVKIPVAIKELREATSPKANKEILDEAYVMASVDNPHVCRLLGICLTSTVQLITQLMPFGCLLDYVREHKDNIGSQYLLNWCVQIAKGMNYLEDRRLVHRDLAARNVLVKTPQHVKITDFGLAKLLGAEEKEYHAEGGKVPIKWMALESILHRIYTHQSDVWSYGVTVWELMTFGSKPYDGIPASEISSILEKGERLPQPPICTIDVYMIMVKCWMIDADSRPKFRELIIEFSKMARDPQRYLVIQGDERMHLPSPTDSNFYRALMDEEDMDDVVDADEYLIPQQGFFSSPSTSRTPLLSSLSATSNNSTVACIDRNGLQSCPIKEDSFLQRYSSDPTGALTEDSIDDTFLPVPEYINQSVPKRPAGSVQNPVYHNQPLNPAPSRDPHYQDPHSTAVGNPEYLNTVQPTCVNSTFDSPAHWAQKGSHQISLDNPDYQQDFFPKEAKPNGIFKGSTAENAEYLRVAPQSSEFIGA
Data set [2] deals with Epidermal growth factor receptor (Homo sapiens, UniProt P00533, L858R/T790M). Kind of data set: Inhibition of N-terminal 6His/TEV protease cleavage site-tagged human EGFR L858R/T790M double mutant (696 to 1022 residues) using poly (Glu,Tyr) 4:1 as substrate after 1 hr by ELISA.
Epidermal growth factor receptor (Homo sapiens, UniProt P00533, L858R/T790M), sequence (P00533 25-1210 T790M/L858R limits assumed): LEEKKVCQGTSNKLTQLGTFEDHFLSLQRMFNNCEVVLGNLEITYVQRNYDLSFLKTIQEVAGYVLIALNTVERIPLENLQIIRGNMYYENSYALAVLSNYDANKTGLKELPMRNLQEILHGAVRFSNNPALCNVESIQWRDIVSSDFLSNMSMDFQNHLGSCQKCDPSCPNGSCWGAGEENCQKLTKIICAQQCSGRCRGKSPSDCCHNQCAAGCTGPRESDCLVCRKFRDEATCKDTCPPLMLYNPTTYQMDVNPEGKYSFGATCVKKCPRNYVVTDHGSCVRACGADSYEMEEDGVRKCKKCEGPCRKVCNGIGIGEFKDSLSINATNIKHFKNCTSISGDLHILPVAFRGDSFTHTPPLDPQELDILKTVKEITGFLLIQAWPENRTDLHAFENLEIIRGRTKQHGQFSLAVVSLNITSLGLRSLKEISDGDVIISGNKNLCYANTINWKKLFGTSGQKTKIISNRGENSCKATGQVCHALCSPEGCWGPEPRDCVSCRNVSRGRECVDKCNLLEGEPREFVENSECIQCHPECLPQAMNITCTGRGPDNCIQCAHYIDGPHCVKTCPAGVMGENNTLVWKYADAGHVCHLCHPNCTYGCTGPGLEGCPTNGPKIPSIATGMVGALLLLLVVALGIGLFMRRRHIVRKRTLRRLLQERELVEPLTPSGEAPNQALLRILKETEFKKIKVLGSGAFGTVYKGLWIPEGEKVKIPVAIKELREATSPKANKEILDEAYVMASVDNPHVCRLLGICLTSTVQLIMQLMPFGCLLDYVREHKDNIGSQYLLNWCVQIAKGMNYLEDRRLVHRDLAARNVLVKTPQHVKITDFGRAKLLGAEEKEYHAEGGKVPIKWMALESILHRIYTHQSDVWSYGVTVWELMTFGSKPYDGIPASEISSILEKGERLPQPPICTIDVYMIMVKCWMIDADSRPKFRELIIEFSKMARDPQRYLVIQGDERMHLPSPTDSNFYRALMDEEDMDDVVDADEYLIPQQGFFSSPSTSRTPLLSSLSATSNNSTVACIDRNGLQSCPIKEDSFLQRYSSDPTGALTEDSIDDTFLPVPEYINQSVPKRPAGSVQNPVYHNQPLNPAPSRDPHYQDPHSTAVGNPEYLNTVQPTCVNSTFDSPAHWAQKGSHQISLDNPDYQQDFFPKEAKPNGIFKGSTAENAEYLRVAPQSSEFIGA
A further data set deals with NCI-H1975. Description: Antiproliferative activity against human NCI-H1975 cells harboring EGFR L858R/T790M double mutant after 72 hrs by SRB assay. The data set is classed as functional, cell-based. The conditions noted are these: NCI-H1975, 72 h. In short, it runs like this:
(§1)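 Cells were cultured in RPMI 1640 with 10% FBS and 1% penicillin-streptomycin at 37 °C in 5% CO2, and their EGFR gene was sequenced before use. They were exposed to a range of compound concentrations for 72 h, and growth was read by sulforhodamine B staining. IC50 came from non-linear regression with a sigmoidal dose-response model.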

A further data set relates to A-431. Kind of data set: Antiproliferative activity against human A431 cells harboring wild type EGFR after 72 hrs by SRB assay. The conditions noted are these: A-431, 72 h. The class given is cell-based. In short, it runs like this:
as §1
In general terms: Sulforhodamine B stains cellular protein and so reports cell mass.

Data set [3] addresses T1, Epidermal growth factor receptor. Kind of data set: Inhibition of EGF-stimulated wild type EGFR phosphorylation in human A431 cells at 3 to 300 nM preincubated for 4 hrs followed by EGF stimulation measured after 10 mins by Western blot analysis. The conditions noted are these: a431, 10 min, 0.3 µM. On the technique in general: Immunoblotting shows a protein as a band on a membrane.

Data set [4] shares this target. Kind of data set: Inhibition of EGF-stimulated wild type EGFR in human A431 cells assessed as decrease in ERK phosphorylation at 3 to 300 nM preincubated for 4 hrs followed by EGF stimulation measured after 10 mins by Western blot analysis. The conditions noted are these: a431, 10 min, 0.3 µM.

A word on the pIC50: it is −log10 of the IC50, conventionally taken in molar units. Low values mean a large IC50, high ones a small IC50. Turning to `C=CC(=O)Nc1cc(-n2c(=O)cc(C)c3cnc(Nc4ccc(N5CCN(C)CC5)cc4OC)nc32)cc(C(F)(F)F)c1`, the pIC50 in data set [1] is 6.74; in data set [2], 8.70; in the data set with NCI-H1975, 7.40; with A-431, 5.86. In addition, the “inhibition (INH)” value in data set [3] and in data set [4] was “Not Active” in each case.
